Here are results for three molecules from ChEMBL document CHEMBL1155280, “New arylthioindoles and related bioisosteres at the sulfur bridging group. 4. Synthesis, tubulin polymerization, cell growth inhibition, and molecular modeling studies” (J Med Chem, 2009).

Data set [1] has as its system MCF7. Nature of the data set: Growth inhibition of human MCF7 cells after 48 hrs by sulforhodamine B assay. The class given is functional, cell-based. The conditions noted are these: MCF7, 48 h.
Data set [2] relates to Saccharomyces cerevisiae. Briefly: Toxicity in Saccharomyces cerevisiae assessed as growth inhibition at second dilution at 20 uM after 3 days. Format: organism-based. The conditions noted are these: in vivo, 72 h. An outline of the steps: (§1)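 S. cerevisiae BY4741 grown at 28 °C in minimal SD medium with 2% glucose. Exponential culture (5 × 10^6 cells/mL) exposed 18 h at 28 °C to compound at 20 μM, washed, resuspended in SD, serially diluted 10-fold, incubated overnight. Spotted onto YPD plates; growth scored by dilution reached after 3 days at 28 °C.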

Data set [3] is described as follows: Inhibition of tubulin polymerization after 20 mins by spectrophotometry. In short, it runs like this:
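Tubulin 10 μM in 0.8 M monosodium glutamate, pH 6.6, preincubated 15 min at 30 °C with varying drug, chilled on ice. GTP added to 0.4 mM, turbidity at 350 nm followed 20 min at 30 °C. Extent of assembly measured; IC50 ± SD.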

Data set [4] relates to Saccharomyces cerevisiae. Nature of the data set: Toxicity in Saccharomyces cerevisiae assessed as growth inhibition at first dilution at 20 uM after 3 days. The conditions noted are these: in vivo, 72 h. Format: organism-based. In short, it runs like this:
as §1

The subject of data set [5] is HEK293. Briefly: Cytotoxicity against HEK293 cells at 10 to 200 nM by MTT assay. Format: cell-based. The note with it: human, hek293, 0.2 µM; TDE = time-dependent effect. An outline of the steps:
(§2)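 MTT assay. Seeded 10^5 cells/well, compound added after 24 h at 10, 30, 50, 100, 150, 200 nM for 24 or 48 h. MTT 1 mg/mL, 2 h at 37 °C in dark, formazan dissolved in DMSO, read at 550 nm. Triplicate; 0.5% DMSO control.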
(In general: Tetrazolium assays rely on reduction of a dye to a coloured formazan, in cell work by metabolically active cells.)

For a further data set, the system named is A10. Briefly: Growth inhibition of rat A10 cells. The class given is cell-based. In short, it runs like this:
(§3)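 Human aortic smooth muscle, PtK2 kidney epithelial, rat A10 aortic smooth muscle and HUVEC lines grown as the supplier recommends, under 5% CO2.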

The species named for another data set is Homo sapiens. Nature of the data set: Selectivity index, ratio of IC50 for HSMC to IC50 for human MCF7. In short, it runs like this:
(§4)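 Selectivity index: IC50 in the named nontransformed line divided by IC50 in MCF-7 cells.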

Data set [6] is described as follows: Growth inhibition of mouse J774.1 cells at 300 nM after 48 hrs by MTT assay relative to control. The class given is cell-based. The note with it: read-out: GI.
For a further data set, the species on record is Bos taurus. Briefly: Inhibition of [3H]colchicine binding to bovine tubulin at 5 uM after 10 mins by DEAE-cellulose filter method.
The test system of data set [7] is HCT-116. Briefly: Antiproliferative activity against human HCT116 cells expressing mismatch repair gene MLH1 complemented with chromosome 3 assessed as cell proliferation at 1 uM after 24 hrs by MTT assay relative to control. Format: functional. The conditions noted are these: HCT-116, 24 h, read-out: Activity. In short, it runs like this: (§5)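 HeLa and HCT116/chr3 cells grown at 37 °C, 5% CO2 in D-MEM with 10% fetal calf serum (HCT116/chr3 medium plus 500 μg/mL G418). Seeded 1 × 10^3 cells/well, treated 24 h later for 24 h from 10 mM DMSO stock; 1% DMSO solvent control. Quadruplicate, repeated three times; given as % of control ± SD.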

Data set [8] relates to MCF7. Briefly: Selectivity index, ratio of IC50 for rat A10 cells to IC50 for human MCF7 cells. Format: functional. An outline of the steps: as §4
Data set [9] has as its system HeLa. Nature of the data set: Antiproliferative activity against human HeLa cells assessed as cell proliferation at 1 uM after 24 hrs by MTT assay relative to control. The class given is functional. The note with it: read-out: Activity. In short, it runs like this: as §5
The nature of data set [10]: Growth inhibition of HSMC. Format: cell-based. The note with it: Homo sapiens. In short, it runs like this: as §3
Data set [11] has as its system HEK293. Nature of the data set: Cytotoxicity against HEK293 cells after 48 hrs by MTT assay. The class given is cell-based, Homo sapiens. The note with it: for Activity: human, hek293, 48 h. An outline of the steps: as §2
For the next data set, the system named is HUVEC. Nature of the data set: Growth inhibition of HUVEC. The conditions noted are these: Homo sapiens. Format: cell-based. An outline of the steps:
as §3

The test system of data set [12] is U-937. Nature of the data set: Cytotoxicity against human U937 cells after 48 hrs by MTT assay. The class given is functional, cell-based. The note with it: for IC50: U-937, 48 h. In short, it runs like this: as §2
Data set [13] deals with MCF7. Briefly: Selectivity index, ratio of IC50 for Potorous tridactylus PtK2 cells to IC50 for human MCF7 cells. The class given is functional. An outline of the steps: as §4
Data set [14] has as its system U-937. Briefly: Cytotoxicity against human U937 cells at 10 to 200 nM by MTT assay. Format: functional, cell-based. The note with it: TDE = time-dependent effect. In short, it runs like this:
as §2

For data set [15], the system named is MCF7. Briefly: Selectivity index, ratio of IC50 for HUVEC to IC50 for human MCF7 cells. In short, it runs like this:
as §4

In data set [16] the test system is M14. Nature of the data set: Cytotoxicity against human M14 cells assessed as effect on cell morphology at 300 nM after 48 hrs by time-lapse microscopy. The class given is functional, cell-based. In short, it runs like this:
(§6)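 Morphology of HEK and M14 cells followed by time-lapse microscopy in 96-well plates at 37 °C, 5% CO2, with images captured every hour over 48 h.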

Data set [17] relates to HeLa. Briefly: Antiproliferative activity against human HeLa cells assessed as cell proliferation at 0.5 uM after 24 hrs by MTT assay relative to control. Format: functional. The conditions noted are these: read-out: Activity. An outline of the steps: as §5
The subject of data set [18] is M14. Nature of the data set: Cytotoxicity against human M14 cells after 48 hrs by MTT assay. The class given is functional, cell-based. The conditions noted are these: for IC50: M14, 48 h. An outline of the steps: as §2
In data set [19] the test system is HCT-116. Briefly: Antiproliferative activity against human HCT116 cells expressing mismatch repair gene MLH1 complemented with chromosome 3 assessed as cell proliferation at 0.5 uM after 24 hrs by MTT assay relative to control. Format: functional. The conditions noted are these: HCT-116, 24 h, read-out: Activity. In short, it runs like this:
as §5

Data set [20] concerns HEK293. Nature of the data set: Cytotoxicity against HEK293 cells assessed as effect on cell morphology at 300 nM after 48 hrs by time-lapse microscopy. Format: cell-based. The conditions noted are these: human, hek293, 48 h, 0.3 µM. An outline of the steps: as §6
The nature of data set [21]: Growth inhibition of Potorous tridactylus PtK2 cells. Format: cell-based. An outline of the steps: as §3
Data set [22] relates to M14. Nature of the data set: Cytotoxicity against human M14 cells at 10 to 200 nM by MTT assay. Format: functional, cell-based. The conditions noted are these: TDE = time-dependent effect. An outline of the steps:
as §2

Calls of active or inactive are those of the source. No cut-off for these calls is given here.

Consider `COc1cc(Cn2cccc2C(=O)O)cc(OC)c1OC`, for which the IC50 (in general, the concentration that gives 50% inhibition) is greater than 2500 nM in the data set with MCF7 [1] and greater than 40000 nM in data set [3]. The Activity entry was “Non-toxic” in the data set on Saccharomyces cerevisiae [2] and “Toxic” in the data set with Saccharomyces cerevisiae [4].

As for `COc1cc(Sc2c[nH]c3ccc(Br)cc23)cc(OC)c1OC`, the Activity entry is “tde” in the data set with HEK293 [5]; “Non-toxic” in the data set with Saccharomyces cerevisiae [2]; “Dose-dependent effect” in the data set with HEK293 [11]; “Dose-dependent effect” with U-937 [12]; “tde” with U-937 [14]; “Dose-dependent effect” in the data set with M14 [18]. For the same molecule, the Activity result in the data set on Saccharomyces cerevisiae [4] is “Toxic”; in the data set on HEK293 [20], “Toxic”; with M14 [22] it was “tde”. The IC50 in the data set on A10 turned out to be 210 nM; with MCF7 [1], 43 nM; in [10], 300 nM; in the data set with HUVEC, 400 nM; with U-937 [12] it was 100 nM; in the data set with M14 [18] it was 194 nM. The IC50 is 1600 nM in data set [3] and 230 nM in [21]. Further, the Ratio IC50 in the data set filed under Homo sapiens was 7; in the data set with MCF7 [8], 4.9; with MCF7 [13], 5.3; in the data set on MCF7 [15], 9.3. In data set [6], the inhibition at 48 h, 0.3 µM is 20%. The molecule further yielded an inhibition in the data set filed under Bos taurus of 65%. For the same molecule, the results for the growth at 1 µM in the data set with HCT-116 [7] and in the data set with HeLa [9] were 60% and 56%, respectively. The result in the data set with M14 [16] was Active. Moreover, the figures for the growth at 0.5 µM with HeLa [17] and in the data set on HCT-116 [19] were 47% and 60%, respectively.

On to `COC(=O)c1[nH]c2ccc(OC)cc2c1Cc1cc(OC)c(OC)c(OC)c1`, for which the Activity entry in the data set with HEK293 [5] was “tde”; in the data set with HEK293 [11], “Dose-dependent effect”; in the data set on U-937 [12] it was “Dose-dependent effect”; in the data set with U-937 [14], “tde”; in the data set with M14 [18], “Dose-dependent effect”; with HEK293 [20] it was “Toxic”. For the same molecule, in the data set on M14 [22], the Activity result was “tde”. For the same molecule, the IC50 is 130 nM in the data set on A10; 33 nM in the data set with MCF7 [1]; 70 nM in data set [10]; 181 nM in the data set on HEK293 [11] (Homo sapiens, HEK293, 48 h); 170 nM with HUVEC; 189 nM in the data set with U-937 [12]. The IC50 stood at 137 nM in the data set on M14 [18], 1400 nM in data set [3] and 190 nM in [21]. In addition, the Ratio IC50 in the data set listed under Homo sapiens worked out at 2.1; with MCF7 [8] it was 3.9; in the data set with MCF7 [13], 5.8; in the data set with MCF7 [15], 5.2. Moreover, the inhibition at 48 h, 0.3 µM in data set [6] came to 20%. Also, the inhibition in the data set filed under Bos taurus turned out to be 59%. Besides, the growth at 1 µM in the data set with HCT-116 [7] amounted to 69%; with HeLa [9] it was 51%. The result in the data set with M14 [16] was Active. Besides, the growth at 0.5 µM in the data set on HeLa [17] was determined as 52%; in the data set with HCT-116 [19], 69%.
